# From ChEMBL document CHEMBL1152612, “Ursolic acid derivatives induce cell cycle arrest and apoptosis in NTUB1 cells associated with reactive oxygen species” (Bioorg Med Chem, 2009)
# The source made the active and inactive calls. The calls are words filed in the database; no cut-off is given here.
# Columns and labels:
# NTUB1 [1] = experiment: Increase in intracellular reactive oxygen species level in human NTUB1 cells at 20 uM after 48 hrs in presence of 1 mM N-acetyl-cysteine by DCFH-DA staining; type: functional, cell-based
# How it was run: (§1)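 NTUB1 cells treated for 24 or 48 h, with or without 1 mM N-acetylcysteine. DCFH-DA (10 µM) added 30 min before harvest; cells then trypsinized, PBS-washed, and DCF green fluorescence read at once by flow cytometry through a 525 nm band-pass filter. Three independent experiments.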
# PC-3 = experiment: Cytotoxicity against human PC3 cells at 50 uM after 72 hrs by MTT assay; type: functional, cell-based
# How it was run: (§2)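 Cells grown in RPMI 1640 with 10% FBS, penicillin/streptomycin and 2 mM L-glutamine at 37 °C under 5% CO₂. Seeded 1800 cells/well, left overnight, then given graded compound concentrations for 72 h; compounds diluted from DMSO, 0.1% DMSO in medium and in controls. MTT 2 mg/mL in PBS for 3 h, formazan dissolved in DMSO, absorbance 540 nm. Viability given as % of control; IC50 by median-effect analysis, mean ± SD.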
# NTUB1 [2] = experiment: Increase in intracellular reactive oxygen species level in human NTUB1 cells at 20 uM after 48 hrs by DCFH-DA staining; type: functional, cell-based; how it was run: as §1
# [3] = Cell cycle arrest in human NTUB1 cells assessed as accumulation at S phase at 20 uM after 48 hrs using propidium iodide staining by flow cytometry; type: functional, cell-based
# How it was run: (§3)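 NTUB1 cells plated at 8 × 10⁵ per 10 cm dish and exposed to compound for 24 or 48 h; untreated controls got medium alone. Cells trypsinized, PBS-washed and fixed overnight in ice-cold MeOH at −20 °C, then stained with 50 µg/mL propidium iodide plus RNase A. DNA content was read by flow cytometry, with apoptosis taken as sub-G1 accumulation. Three independent experiments.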
# [4] = Cell cycle arrest in human NTUB1 cells assessed as accumulation at S phase at 20 uM after 24 hrs using propidium iodide staining by flow cytometry; type: functional, cell-based; how it was run: as §3
# NTUB1 [5] = experiment: Increase in intracellular reactive oxygen species level in human NTUB1 cells at 20 uM after 24 hrs in presence of 1 mM N-acetyl-cysteine by DCFH-DA staining; type: functional, cell-based; how it was run: as §1
# NTUB1 [6] = experiment: Increase in intracellular reactive oxygen species level in human NTUB1 cells at 50 uM after 24 hrs in presence of 1 mM N-acetyl-cysteine by DCFH-DA staining; type: functional, cell-based; how it was run: as §1
# [7] = Cell cycle arrest in human NTUB1 cells assessed as accumulation at G2/M phase at 20 uM after 24 hrs using propidium iodide staining by flow cytometry; type: functional, cell-based; how it was run: as §3
# [8] = Cell cycle arrest in human NTUB1 cells assessed as accumulation at G2/M phase at 50 uM after 24 hrs using propidium iodide staining by flow cytometry; type: functional, cell-based; how it was run: as §3
# NTUB1 [9] = experiment: Increase in intracellular reactive oxygen species level in human NTUB1 cells at 20 uM after 24 hrs by DCFH-DA staining; type: functional, cell-based; how it was run: as §1
# [10] = Induction of apoptosis in human NTUB1 cells assessed as accumulation at subG1 phase at 20 uM after 48 hrs using propidium iodide staining by flow cytometry; type: functional; how it was run: as §3
# Tubulin (Homo sapiens) = Tubulin (Homo sapiens) (UniProt P68371+Q9H4B7+P0DPH7+P68366+Q13509+Q71U36+P04350+Q3ZCM7+P07437+P68363+Q9BQE3+Q6PEY2+Q13885+Q9BVA1+Q9BUF5); experiment: Inhibition of tubulin polymerization in human NTUB1 cells assessed as blockade of microtubule assembly at 50 uM by indirect immunofluorescence staining; type: cell-based
# How it was run: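 NTUB1 cells on coverslips were treated for 24 h, then fixed in 2% formaldehyde/PBS for 20 min and in cold methanol (−20 °C) for 3 min. Stained with anti-α-tubulin monoclonal antibody for 3 h at room temperature, then rhodamine-conjugated secondary antibody for 1 h in the dark. Mounted in 80% glycerol/PBS and examined by fluorescence microscopy.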
# [11] = Cytotoxicity against human NTUB1 cells after 72 hrs by MTT assay; type: functional, cell-based; details: NTUB1, 72 h; how it was run: as §2
# NTUB1 [12] = experiment: Increase in intracellular reactive oxygen species level in human NTUB1 cells at 50 uM after 48 hrs by DCFH-DA staining; type: functional, cell-based; how it was run: as §1
# [13] = Cell cycle arrest in human NTUB1 cells assessed as accumulation at G1 phase at 50 uM after 48 hrs using propidium iodide staining by flow cytometry; type: functional, cell-based; how it was run: as §3
# [14] = Cell cycle arrest in human NTUB1 cells assessed as accumulation at G2/M phase at 20 uM after 48 hrs using propidium iodide staining by flow cytometry; type: functional, cell-based; how it was run: as §3
# NTUB1 [15] = experiment: Increase in intracellular reactive oxygen species level in human NTUB1 cells at 50 uM after 24 hrs by DCFH-DA staining; type: functional, cell-based; how it was run: as §1
# [16] = Induction of apoptosis in human NTUB1 cells assessed as accumulation at subG1 phase at 50 uM after 24 hrs using propidium iodide staining by flow cytometry; type: functional; how it was run: as §3
# [17] = Cell cycle arrest in human NTUB1 cells assessed as accumulation at G1 phase at 20 uM after 48 hrs using propidium iodide staining by flow cytometry; type: functional, cell-based; how it was run: as §3
# [18] = Cell cycle arrest in human NTUB1 cells assessed as accumulation at G1 phase at 20 uM after 24 hrs using propidium iodide staining by flow cytometry; type: functional, cell-based; how it was run: as §3
# [19] = Induction of apoptosis in human NTUB1 cells assessed as accumulation at subG1 phase at 20 uM after 24 hrs using propidium iodide staining by flow cytometry; type: functional; how it was run: as §3
# NTUB1 [20] = experiment: Increase in intracellular reactive oxygen species level in human NTUB1 cells at 50 uM after 48 hrs in presence of 1 mM N-acetyl-cysteine by DCFH-DA staining; type: functional, cell-based; how it was run: as §1
# [21] = Cell cycle arrest in human NTUB1 cells assessed as accumulation at G2/M phase at 50 uM after 48 hrs using propidium iodide staining by flow cytometry; type: functional, cell-based; how it was run: as §3
# [22] = Cell cycle arrest in human NTUB1 cells assessed as accumulation at G1 phase at 50 uM after 24 hrs using propidium iodide staining by flow cytometry; type: functional, cell-based; how it was run: as §3
# [23] = Cell cycle arrest in human NTUB1 cells assessed as accumulation at S phase at 50 uM after 48 hrs using propidium iodide staining by flow cytometry; type: functional, cell-based; how it was run: as §3
# A549 = experiment: Cytotoxicity against human A549 cells at 50 uM after 72 hrs by MTT assay; type: functional, cell-based; how it was run: as §2
# [24] = Cell cycle arrest in human NTUB1 cells assessed as accumulation at S phase at 50 uM after 24 hrs using propidium iodide staining by flow cytometry; type: functional, cell-based; how it was run: as §3
# [25] = Induction of apoptosis in human NTUB1 cells assessed as accumulation at subG1 phase at 50 uM after 48 hrs using propidium iodide staining by flow cytometry; type: functional; how it was run: as §3
compound,measurement,setting,value
C=C(C)[C@@H]1CC[C@]2(C)[C@H](CC=C3[C@@H]4[C@@H](C)[C@H](C)CC[C@]4(C(=O)O)CC[C@]32C)[C@@]1(C)CCC(=O)O,Activity,NTUB1 [1],Active
same,Activity,PC-3,Active
same,Activity,NTUB1 [2],Active
same,Activity,[3],20.6%
same,Activity,[4],23.7%
same,Activity,NTUB1 [5],inactive
same,Activity,NTUB1 [6],inactive
same,Activity,[7],10.9%
same,Activity,[8],13.1%
same,Activity,NTUB1 [9],Active
same,Activity,[10],5.12%
same,Activity,Tubulin (Homo sapiens),Active
same,IC50,[11],25.5 µM
same,Activity,NTUB1 [12],Active
same,Activity,[13],66.4%
same,Activity,[14],16.6%
same,Activity,NTUB1 [15],Active
same,Activity,[16],25.75%
same,Activity,[17],52.2%
same,Activity,[18],41.3%
same,Activity,[19],21.68%
same,Activity,NTUB1 [20],Active
same,Activity,[21],11.1%
same,Activity,[22],52.2%
same,Activity,[23],3.05%
same,Activity,A549,Active
same,Activity,[24],6.9%
same,Activity,[25],14%
